We go through four compounds from ChEMBL document CHEMBL1123538, “Inhibitors of human purine nucleoside phosphorylase. Synthesis, purine nucleoside phosphorylase inhibition, and T-cell cytotoxicity of 2,5-diaminothiazolo[5,4-d]pyrimidin-7(6H)-one and 2,5-diaminothiazolo[4,5-d]pyrimidin-7(6H)-one. Two thio isosteres of 8-aminoguanine” (J Med Chem, 1986).

The species named for assay [1] is Homo sapiens. Description: Cytotoxicity was evaluated against human MGL-8 B -lymphoblasts (Presence of 10 uM 2'-deoxyguanosine (W/GdR)). In kind it is functional. The conditions noted are these: MGL8. Summed up:
(§1)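 Cell growth measured as [3H]thymidine uptake. Lines kept in RPMI 1640 with 10% heat-inactivated fetal calf serum, L-glutamine and penicillin-streptomycin; assay run in RPMI 1640 plus 10% heat-inactivated horse serum.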

For assay [2], the species on record is Homo sapiens. Description: Cytotoxicity was evaluated against human MGL-8 B -lymphoblasts (absence of 10 uM 2'-deoxyguanosine (Wo/GdR)). It is filed as functional. Conditions: MGL8. The method in brief: as §1
The subject of assay [3] is MOLT-4. The experiment in a line: Cytotoxicity was evaluated against human MOLT-4 T-lymphoblasts (absence of 10 uM 2'-deoxyguanosine (Wo/GdR)). In kind it is functional, cell-based. Summed up: as §1
The subject of assay [4] is MOLT-4. The experiment in a line: Cytotoxicity was evaluated against human MOLT-4 T-lymphoblasts (presence of 10 uM 2'-deoxyguanosine (W/GdR)). It is filed as functional, cell-based. Summed up: as §1
In assay [5] the target is T1, Purine nucleoside phosphorylase (Homo sapiens, UniProt P00491).
T1 sequence (P00491 whole entry): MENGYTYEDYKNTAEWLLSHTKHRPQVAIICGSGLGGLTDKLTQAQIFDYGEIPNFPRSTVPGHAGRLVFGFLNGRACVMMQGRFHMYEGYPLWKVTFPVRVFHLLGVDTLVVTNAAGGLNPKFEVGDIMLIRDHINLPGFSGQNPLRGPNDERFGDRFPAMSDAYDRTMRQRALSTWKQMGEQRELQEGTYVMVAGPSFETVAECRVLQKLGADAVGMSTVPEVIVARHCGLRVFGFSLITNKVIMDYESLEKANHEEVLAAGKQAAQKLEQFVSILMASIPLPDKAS
The experiment in a line: Compound was evaluated for 50% inhibition of purine nucleoside phosphorylase activity by was measured by the conversion of [8-14C]-inosine to [8-14C]-hypoxanthine. In kind it is functional.

Broadly, the IC50 is the concentration that inhibits the measured activity by half. `Nc1nc(O)c2nc(N)n([C@@H]3O[C@H](CO)[C@@H](O)[C@H]3O)c2n1`: the IC50 was > 500 µM in assay [1], > 500 µM in assay [2], ~500 µM in assay [3] and 3.25 µM in assay [4].
Turning to `Nc1nc2[nH]c(N)nc2c(=O)[nH]1` [8-AMINOGUANINE], the IC50 in assay [1] was > 500 µM; in assay [2], > 500 µM; in assay [3] it was ~400 µM; in assay [4], 2.35 µM; in assay [5], 1.55 µM.
For `Nc1nc2sc(N)nc2c(=O)[nH]1`, the IC50 in assay [1] is > 50 µM; in assay [2], > 50 µM; in assay [3], > 50 µM; in assay [4], > 50 µM; in assay [5], 142 µM.
Regarding `Nc1nc2nc(N)sc2c(=O)[nH]1`, the IC50 in assay [1] was > 50 µM; in assay [2] it was > 50 µM; in assay [3], > 50 µM; in assay [4], > 50 µM; in assay [5], ~330 µM.
